Published values from different studies.
Compare with care: the assays were run in different laboratories. Values after ≈ are worked out from the molar mass of the structure shown.

Structure (SMILES) | tested on | test | test system | setting | measurement | result
C[C@@H]1C[C@@H]([C@H](O)CC2CC(=O)NC(=O)C2)C(=O)[C@@H](C)C1 | Pseudomonas aeruginosa | microbial growth, broth dilution | ATCC27 ATCC27853 |  | MIC | 16 µg/mL (≈ 56.9 µM)
O=[N+]([O-])c1ccc(NCCCCN=C=S)c2nonc12 | T47D | cell growth or viability, MTT |  | 24 h | IC50 | 2.8 µM
NCC[C@H](O)C(=O)N[C@@H]1C[C@H](N)[C@@H](O[C@H]2O[C@H](CN)[C@@H](O)[C@H](O)[C@H]2O)[C@H](O)[C@H]1O[C@H]1O[C@H](CO)[C@@H](O)[C@H](N)[C@H]1O | Mycobacteroides abscessus | microbial growth, broth dilution |  |  | MIC90 | 3.4 µg/mL (≈ 5.81 µM)
C[C@@H](N)[C@H](O)CCCCCCCC(=O)CCCCCCCCCCCCCC[C@@H](O[C@@H]1O[C@H](CO)[C@H](O)[C@H](O)[C@H]1O)[C@@H](C)N | Pseudomonas aeruginosa | microbial growth, resazurin | ATCC27853 | 50 µM | inhibition | 99%
O=c1c2ccccc2[se]n1-c1ccccc1 | Zika virus | viral replication |  | 48 h | IC50 | 7.4 µM
C#CCCC1(CCC(=O)NCc2cc(=O)c(O)c(CNC(=O)CCCCCC)n2C)N=N1 | Pseudomonas aeruginosa | microbial growth | PAO1 |  | IC50 | > 100 µM
NNC(=O)c1ccncc1 | Mycobacteroides abscessus | microbial growth, broth dilution |  |  | MIC90 | > 500 µg/mL
Cc1cc(=O)oc2cc(OCCCC[Se]C#N)ccc12 | T47D | cell growth or viability, SRB |  |  | GI50 | 2.2 µM
C#CCCCCC(=O)NCc1cc(=O)c(O)c(CNC(=O)CCCCCC)n1C | Pseudomonas aeruginosa | microbial growth | PAO1 |  | IC50 | > 100 µM
N#C[Se]CCCCOc1ccc2c(-c3ccccc3)cc(=O)oc2c1 | T47D | cell growth or viability, SRB |  |  | GI50 | 26 µM
N.N.[Cl][Pt][Cl] | SU-DHL-2 | cell growth or viability, ATP luminescence |  | 72 h | IC50 | 0.56 µM
C#CCCCCCC(=O)NCc1c(O)c(=O)cc(C)n1C | Pseudomonas aeruginosa | microbial growth | PAO1 |  | IC50 | > 100 µM
Cc1c(Cl)c(=O)oc2cc(OCCCC[Se]C#N)ccc12 | MIA PaCa-2 | cell growth or viability, SRB |  |  | GI50 | 13 µM
